Source: PubChem (The Scripps Research Institute Molecular Screening Center)
Most compounds without a hit are left out; they make up all but 4.6% or so of the library.
OX1R antag-1 = antagonists of human orexin 1 receptor (OX1R); Orexin/Hypocretin receptor type 1 (Homo sapiens), O43613; OX1R-expressing cells, FRET antagonist read-out; inhibition, % at 6.6 µM; 1.8% of 330,000 active; in the data active = inhibition mostly above about 38%, no sharp cut-off; inactive = mostly below about 40%;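 note: 0% = agonist challenge alone and 100% = reference antagonist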
OX1R antag-2 = OX1R (HCRTR1) antagonists, primary screen, fluorescence, CHO/OX1R cells, Fluo-8 calcium, orexin A. AID 434989, 2010. 0.43% of 330,000 active. inhibition, % at 5 µM. Orexin/Hypocretin receptor type 1 (Homo sapiens), O43613. Fluo-8 calcium fluorescence;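 active = inhibition above its plate's threshold, mean inhibition of all tested compounds on the plate plus 3 SD, cut at about 37% in these data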;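 note: 0% = orexin A challenge wells and 100% = SB-334867-A antagonist wells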
TAAR1 agonist = human TAAR1 agonists, primary screen, Fluo-8 calcium fluorescence, CHO RD-HGA16 cells; Trace amine-associated receptor 1 (Homo sapiens), Q96RJ0; vehicle wells 0%, saturating PEA agonist 100%; activation, % at 3 µM; 0.99% of 360,000 active;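 active = activation above the mean activation of all test compounds in the run plus 3 SD, cut at about 38% in these data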
Target sequence (Q96RJ0 whole entry, looked up): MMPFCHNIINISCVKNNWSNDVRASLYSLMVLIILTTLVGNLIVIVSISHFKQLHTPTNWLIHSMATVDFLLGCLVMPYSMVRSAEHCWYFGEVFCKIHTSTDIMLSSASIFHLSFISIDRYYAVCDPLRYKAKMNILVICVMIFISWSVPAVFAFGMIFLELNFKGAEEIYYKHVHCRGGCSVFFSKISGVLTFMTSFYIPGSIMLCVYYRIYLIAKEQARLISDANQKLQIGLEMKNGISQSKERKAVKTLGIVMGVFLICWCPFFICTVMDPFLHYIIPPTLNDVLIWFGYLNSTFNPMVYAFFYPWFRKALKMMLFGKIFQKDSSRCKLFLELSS
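System: CHO RD-HGA16 cells carrying human TAAR1 plus Gα16; Incubation: 17-24 h seeding, 75 min 37 °C dye, 30 min RT; Measured by: Fluo-8 fluorescence, 5 s baseline then 140 s kinetic read; Control set: DMSO and PEA EC100; Replication: single well for each compound.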
CHO parental Ca = ATP-evoked calcium signal inhibitors, parental CHO, primary screen, counter-screen for OX1R antagonist project, cell-based, fluorescence, Fluo-8 calcium dye; parental CHO-K1, ATP-induced calcium, Fluo-8 fluorescence; inhibition, % at 5.6 µM; 0.63% of 330,000 active;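 active = inhibition above that plate's mean sample inhibition plus 3 SD, cut at about 26% in these data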;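 note: 0% = ATP-challenged DMSO wells and 100% = DMSO wells without ATP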
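Material: Parental CHO cells | Reagent: ATP | Compound dosing: Single nominal dose of 5.6 µM per compound | Detection: Intracellular calcium via Fluo-8 no-wash fluorescent dye | Read-out: % inhibition of ATP-induced calcium mobilization | Benchmarks: Low control ATP plus DMSO, high control DMSO only | Replicates: Singlicate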
TAAR1 antag = human TAAR1 antagonists, primary screen, Fluo-8 calcium fluorescence, CHO RD-HGA16 cells. Trace amine-associated receptor 1 (Homo sapiens), Q96RJ0. antagonist. inhibition, % at 3 µM. AID 624466, 2012. 1.5% of 360,000 active;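 active = inhibition above a per-plate cutoff, the mean inhibition of test compounds on that plate plus 3 SD, cut at about 49% in these data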;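 note: 0% = DMSO plus EC80 beta-PEA response and 100% = DMSO alone without agonist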
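Test system – hTAAR1-expressing CHO RD-HGA16 cells, Gα16-coupled · Also added – β-PEA at EC80 concentration, post-compound challenge · Compound – 3 µM, single point · Incubation – dye loading 75 min at 37 °C, then 30 min room temperature · Measured by – Fluo-8 intracellular calcium dye fluorescence, real-time kinetic reads · Benchmarks – vehicle and agonist controls · Replicates – singlicate, one well per test compound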
GPR7 antagonist = GPR7 receptor antagonists, primary screen, cell-based, fluorescence, single concentration. 1.1% of 290,000 active. GPR7-expressing cells, fluorescence antagonist assay. inhibition, % at 4.4 µM. Neuropeptides B/W receptor type 1 (Homo sapiens), P48145; in the data active = inhibition above about 16%, passing the limit was not always enough;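 note: cells stimulated with the agonist NPW; 0% = agonist with vehicle and 100% = vehicle without agonist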
Target sequence (P48145 whole entry, looked up): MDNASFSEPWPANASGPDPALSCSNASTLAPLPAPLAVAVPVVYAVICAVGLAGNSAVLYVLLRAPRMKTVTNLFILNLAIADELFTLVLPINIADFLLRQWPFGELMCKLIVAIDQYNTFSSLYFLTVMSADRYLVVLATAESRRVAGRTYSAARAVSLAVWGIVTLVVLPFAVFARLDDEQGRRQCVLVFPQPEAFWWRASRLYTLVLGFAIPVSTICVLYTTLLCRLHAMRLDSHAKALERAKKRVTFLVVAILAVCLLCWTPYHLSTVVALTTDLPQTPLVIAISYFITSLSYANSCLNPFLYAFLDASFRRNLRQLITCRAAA
* marks the source's active call; other numbers are inactive results; / = no result given.

SMILES | OX1R antag-1 | OX1R antag-2 | TAAR1 agonist | CHO parental Ca | TAAR1 antag | GPR7 antagonist
O=Cc1c[nH]c2cccc(OCc3ccccc3)c12 | / | / | -2 | / | 49* | /
O=C(CCC(=O)Nc1ccc(Br)cc1)N/N=C/c1ccccc1F | 10 | -31 | 7 | -14 | 7 | 0
O=C1C(Cl)=C(NCCCN2CCOCC2)C(=O)c2ccccc21 | / | / | 2 | / | -4 | /
COc1ccc(-n2nc([N+](=O)[O-])c(=NCCc3ccc(C)cc3)n2O)cc1 | 34 | -41 | 1 | -22 | -16 | -10
CC(=O)c1cc(N2CCC(C(=O)O)CC2)ccc1[N+](=O)[O-] | 67* | -10 | 9 | -18 | 0 | -19
CC(NC(=O)COC(=O)c1cc([N+](=O)[O-])ccc1N1CCOCC1)c1ccc(F)cc1 (centres undefined) | 39* | -15 | 2 | -16 | 10 | /
COC(=O)c1ccccc1S(=O)(=O)N1CCC(C(=O)NC2CCCCC2)CC1 | 5 | -12 | 3 | -7 | -1 | /
COc1cc(NC(=O)CSc2ccc(-c3ccccn3)nn2)cc(OC)c1 | 60* | 2 | 6 | -15 | -11 | -9
CCc1cc(C(=O)Nc2ccc(OC)nc2)sc1C | 31 | -6 | 2 | -2 | 6 | /
O=C1NCC(c2ccccc2)C1C(=O)N/N=C/c1ccc(Cl)s1 (centres undefined) | 15 | 5 | 10 | -24 | -4 | 2
O=[N+]([O-])c1cc(/C=N\O)ccc1Oc1ccc(F)cc1 | 14 | -2 | -3 | -2 | 19 | 16*
c1ccc(-c2noc(-c3cccc4ccccc34)n2)nc1 | 66* | -9 | 25 | -36 | -8 | -8
CC(O)CNc1ccc(-c2nn(C)c(=O)c3ccccc23)cc1[N+](=O)[O-] (centres undefined) | 33 | -25 | 0 | -12 | 2 | -7
Cc1nc2ccccc2n1CCOc1ccccc1 | 25 | 0 | 7 | -4 | 17 | 1
CCN(c1cccc(C(F)(F)F)c1)S(=O)(=O)c1ccc2c(c1)CCN2C(=O)C1CC1 | 23 | 17 | 6 | 65* | 61* | -16
Cc1cc2nc(N3CCN(C(=O)c4ccco4)CC3)sc2cc1C | 7 | -10 | 4 | -3 | -10 | /
Cn1c(=O)c2cc3ccccc3nc2n(C)c1=O | 30 | 4 | 0 | -12 | 14 | -16
O=C(O)CSc1c2ccccc2cc2ccccc12 | 54* | 7 | 2 | -9 | 14 | -3
COc1ccccc1N1C(=O)N(CC(=O)C(C)(C)C)c2ccccc2S1(=O)=O | -3 | -22 | 2 | -15 | -15 | -7
COc1ccc(CCOC(=O)c2ccc(N)c([N+](=O)[O-])c2)cc1 | 33 | 19 | 18 | 47* | 10 | -10
CC(C)c1ccc(CNc2ccc([N+](=O)[O-])cn2)cc1 | 10 | -8 | 8 | 18 | 48 | -1
CC(=O)c1c(C)[nH]c(C(=O)CSc2nc3ccccc3n2C)c1C | 108* | 78* | 24 | 51* | 55* | 9
CC(C)CCNC(=O)CN(Cc1ccccc1Cl)C(=O)CCC(=O)Nc1ccccn1 | 23 | -19 | 2 | -12 | -3 | -1
COc1ccc(C(=O)NNC(=O)CSc2nnc(COc3ccccc3)n2C)cc1 | 3 | -2 | 14 | -5 | -13 | -13
O=C(CNC(=O)C1COc2ccccc2O1)N/N=C/c1ccc(O)cc1O (centres undefined) | 13 | -1 | 41* | -4 | -19 | 3
SMILES | OX1R antag-1 | OX1R antag-2 | TAAR1 agonist | CHO parental Ca | TAAR1 antag | GPR7 antagonist
CCOc1ccc(N=c2oc3cc(O)ccc3cc2C(=O)NCC2CCCO2)cc1 (centres undefined) | 20 | -12 | 0 | -4 | 17 | 3
CC(C)(C)OC(=O)C[C@@H]1C/C=C\C[C@@H](CC(=O)N(CCO)Cc2ccccc2)C(=O)N[C@@H](c2ccccc2)COC1=O | 12 | -41 | 15 | -17 | 49* | /
O=C(NNS(=O)(=O)c1ccc(F)cc1F)C1Cc2c(ccc3ccccc23)O1 (centres undefined) | 27 | 51* | 4 | 42* | 5 | -13
CCCCCc1c(-c2ccc(F)cc2)ncn1CCc1ccccc1OC | / | / | 24 | / | 47 | /
CCCCOc1ccc(CSCCN=C(N)N)cc1 | / | / | 2 | / | 17 | -3
Nc1nc(CSC(=S)N2CCCCC2)nc(Nc2ccccc2)n1 | 69* | 11 | 16 | -22 | 10 | 15
O=C(CSCC(=O)NC1CC1)Nc1ccc2ccccc2c1 | / | / | -1 | / | -10 | 20*
COc1ccc(CNC(=O)Nc2nc(C(N)Cc3ccc(Cl)cc3)cs2)cc1 (centres undefined) | / | / | 50* | / | 66* | /
CC(=O)Nc1ccccc1C(=O)C(=O)NCCc1ccccc1 | 6 | -24 | 1 | -6 | -5 | -1
O=C(NCCN1CCOCC1)c1ccc(Cl)c([N+](=O)[O-])c1 | 12 | -8 | 11 | -5 | -7 | -11
Cc1ccc2c(C(=O)CN3CCN(C(=O)c4ccco4)CC3)c(C)[nH]c2c1 | 29 | -17 | 2 | -4 | 4 | -12
O=C1c2cccc3c([N+](=O)[O-])ccc(c23)C(=O)N1O | 21 | -14 | -2 | -2 | -40 | 17
NCCc1nnc(SCc2ccc(F)cc2)o1 | 18 | -9 | 7 | -5 | -1 | 2
CCC(C)Sc1ccc(-c2nc3ccccn3c2NCc2ccccc2)cc1OC (centres undefined) | 16 | 5 | / | -9 | / | /
O=C(NNC(=O)c1cccnc1SCc1cccc([N+](=O)[O-])c1)c1ccccn1 | 11 | -7 | 4 | -12 | 12 | -5
CCc1ccc(-c2nc(CN3CCC(C(=O)N4CCN(c5ccccc5)CC4)CC3)c(C)o2)cc1 | 6 | -8 | 28 | 2 | -3 | 23*
Cc1ccc(NC(=O)NCc2ccccn2)c(C)c1 | / | / | 0 | / | -28 | -16
O=C1c2ccccc2-c2nccnc21 | 111* | -8 | 7 | -4 | 9 | 4
CC(=O)c1ccc(N(CC(=O)NC2CCCC2)C(=O)c2ccc(C)s2)cc1 | 16 | 5 | 2 | -4 | 5 | 21*
Cc1cc2c(cc1C)CSC(c1ccccc1O)SC2 | 19 | 21 | 28 | 59* | 66* | -2
CN=c1sc2c(n1C)C(=O)c1ccccc1C2=O | / | / | 6 | / | -13 | /
Cn1c2ccccc2c2c(=O)oc3ccccc3c21 | 61* | 25 | 1 | -6 | -22 | /
COc1ccccc1C(=O)NCCN1CCN(c2ccccc2)CC1 | 5 | -41 | 1 | -17 | -23 | -15
